Results from ChEMBL document CHEMBL3612038, “N-Alkyl/aryl-4-(3-substituted-3-phenylpropyl)piperazine-1-carbothioamide as dual-action vaginal microbicides with reverse transcriptase inhibition” (Eur J Med Chem, 2015).
Converted amounts (≈) assume the structure as drawn.

How the values were obtained:
Oryctolagus cuniculus [1] = assay: Drug level in plasma of New-Zealand rabbit at 33 mg/kg dosed through vaginal administration by LC-MS/MS method; assay type: ADME, organism-based; conditions: in vivo, other
Procedure, shortened: (§1)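 Female New Zealand rabbits received a single vaginal dose of 33 mg/kg. Drug in plasma was quantified by LC-MS/MS on a C18 column with phenacetin as internal standard. For each plasma sample (50 µL), 200 µL of internal-standard solution (200 ng/mL phenacetin in acetonitrile) was added. Samples were mixed, centrifuged at 13,000 rpm for 20 min, and the supernatant injected. The method was validated to FDA bioanalytical criteria.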

[2] = Terminal half life in New-Zealand rabbit at 33 mg/kg dosed through vaginal administration by LC-MS/MS method; assay type: ADME, organism-based, Oryctolagus cuniculus; conditions: in vivo, read-out: beta t1/2 (converted); procedure, shortened: as §1
Aspergillus fumigatus = assay: Antifungal activity against Aspergillus fumigatus incubated for 48 hrs by broth micro-dilution method; assay type: functional
Procedure, shortened: (§2)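 Broth microdilution per NCCLS guidelines in RPMI 1640 buffered with MOPS; starting inoculum 1–5 × 10^3 CFU/mL; plates incubated at 35 °C, MIC read after 48 h.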

Sporothrix schenckii = assay: Antifungal activity against Sporothrix schenckii incubated for 48 hrs by broth micro-dilution method; assay type: functional; procedure, shortened: as §2
Candida albicans = assay: Antifungal activity against Candida albicans incubated for 48 hrs by broth micro-dilution method; assay type: functional; procedure, shortened: as §2
Trichomonas vaginalis [3] = assay: Anti-trichomonas activity against MTZ-susceptible Trichomonas vaginalis incubated for 3 to 48 hrs by trypan blue exclusion assay; assay type: functional
Procedure, shortened: (§3)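 Trichomonas vaginalis trophozoites (5 × 10^4/L as printed) in TYM medium; DMSO stocks (100.0 mg/mL) serially diluted in TYM to 0.1 mg/mL, DMSO/TYM vehicle controls. Anaerobic incubation at 37 °C; viability checked 3–48 h by microscopy (200×) with trypan blue exclusion. MIC = lowest concentration killing all cells within 48 h.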

Cryptococcus neoformans = assay: Antifungal activity against Cryptococcus neoformans incubated for 48 hrs by broth micro-dilution method; assay type: functional; procedure, shortened: as §2
[4] = Spermicidal activity in liquefied human semen assessed as reduction in motile spermatozoa incubated at 37 degC for 30 mins; assay type: functional, Sperm
Procedure, shortened: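 Compounds dissolved in minimal DMSO, diluted with 0.85% saline to 1.0% test solution; liquefied human semen mixed 1:5 with test solution, vortexed 10 s; motile sperm scored by phase-contrast microscopy over 60 s in five fields. MEC = lowest concentration immobilizing 100% of sperm, still immotile after dilution with nutrient medium.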

Trichomonas vaginalis [5] = assay: Anti-trichomonas activity against MTZ-resistant Trichomonas vaginalis incubated for 3 to 48 hrs by trypan blue exclusion assay; assay type: functional; procedure, shortened: as §3
[6] = Stability in simulated vaginal fluid at pH 4.2 at 200 ng/ml by LC-MS/MS method; conditions: buffer
[7] = AUC (0 to infinity) in New-Zealand rabbit at 33 mg/kg dosed through vaginal administration by LC-MS/MS method; assay type: ADME, organism-based, Oryctolagus cuniculus; parameters: dose 33 mg/kg, time infinity; conditions: in vivo; procedure, shortened: as §1
[8] = Cmax in New-Zealand rabbit at 33 mg/kg dosed through vaginal administration by LC-MS/MS method; assay type: ADME, organism-based, Oryctolagus cuniculus; parameters: dose 33 mg/kg; conditions: in vivo; procedure, shortened: as §1
[9] = system: Trichophyton mentagrophytes; assay: Antifungal activity against Trichophyton mentagrophytes incubated for 48 hrs by broth micro-dilution method; assay type: functional; procedure, shortened: as §2
Candida parapsilosis = assay: Antifungal activity against Candida parapsilosis ATCC 22019 incubated for 48 hrs by broth micro-dilution method; assay type: functional; conditions: Lodderomyces parapsilosis, ATCC 22019, 48 h; procedure, shortened: as §2
Oryctolagus cuniculus [10] = assay: Apparent […] volume of distribution in New-Zealand rabbit at 33 mg/kg dosed through vaginal administration by LC-MS/MS method; assay type: ADME, organism-based; conditions: in vivo; procedure, shortened: as §1
[11] = Tmax in New-Zealand rabbit at 33 mg/kg dosed through vaginal administration by LC-MS/MS method; assay type: ADME, organism-based, Oryctolagus cuniculus; conditions: in vivo; procedure, shortened: as §1

## CCCCCCCCCc1ccc(OCCOCCOCCOCCOCCOCCOCCOCCOCCO)cc1 [NONOXYNOL 9]
Oryctolagus cuniculus [1]
  Drug uptake: Not Active
[2]
  half-life: 1.59 h
Aspergillus fumigatus
  MIC: > 81.2 µM
Sporothrix schenckii
  MIC: > 81.2 µM
Candida albicans
  MIC: > 81.2 µM
Trichomonas vaginalis [3]
  MIC: 81.2 µM (≈ 50.1 µg/mL)
Cryptococcus neoformans
  MIC: > 81.2 µM
[4]
  MEC: 0.05%
[4]; Homo sapiens, Sperm, Semen, 0.5 h, read-out: MEC
  minimal effective concentration: 810 µM
Trichomonas vaginalis [5]
  MIC: 122 µM (≈ 75.1 µg/mL)
[6]
  Stability: > 1 h
[7]
  AUC(0-inf): 12.9 ng·h/mL
[8]
  Cmax: 3.66 ng/mL
[9]
  MIC: > 81.2 µM
Candida parapsilosis
  MIC: > 81.2 µM
Oryctolagus cuniculus [10]
  Vd/F: 7931.32 L/kg
[11]
  Tmax: 1 h
